According to ChEMBL document CHEMBL3992570, “Integrated Platform for Expedited Synthesis-Purification-Testing of Small Molecule Libraries” (ACS Med Chem Lett, 2017):

Experiments:
Polycomb protein EED [1] = target: T1, Polycomb protein EED (Homo sapiens, UniProt O75530); assay: Inhibition of pyrrolidine inhibitor-based oregon-green probe binding to GST-tagged EED (unknown origin) after 1 hr by assay explorer integrated LanthaScreen TR-FRET assay
Outline: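 On the integrated platform, HPLC fractions were quantified by charged aerosol detection (calibrated with ketoprofen) and dissolved in DMSO to 10 mM stocks. An 11-point, 3-fold serial dilution followed. 50 nL of each dilution was pin-transferred into 10 µL assay buffer (0.5% DMSO final) and incubated 1 h at 25 °C. TR-FRET was read on EnVision, and activity was obtained by curve fitting.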

Polycomb protein EED [2] = target: T1, Polycomb protein EED; assay: Inhibition of pyrrolidine inhibitor-based oregon-green probe binding to GST-tagged EED (unknown origin) after 1 hr by LanthaScreen TR-FRET assay
Outline: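 Compounds were made, purified and tested conventionally as separate steps, under the same assay conditions as the integrated run. Compound in DMSO was added to assay buffer (0.5% DMSO final) and incubated 1 h at 25 °C. The TR-FRET signal was read on a plate reader, and activity was derived by curve fitting.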

T1 sequence (O75530 whole entry): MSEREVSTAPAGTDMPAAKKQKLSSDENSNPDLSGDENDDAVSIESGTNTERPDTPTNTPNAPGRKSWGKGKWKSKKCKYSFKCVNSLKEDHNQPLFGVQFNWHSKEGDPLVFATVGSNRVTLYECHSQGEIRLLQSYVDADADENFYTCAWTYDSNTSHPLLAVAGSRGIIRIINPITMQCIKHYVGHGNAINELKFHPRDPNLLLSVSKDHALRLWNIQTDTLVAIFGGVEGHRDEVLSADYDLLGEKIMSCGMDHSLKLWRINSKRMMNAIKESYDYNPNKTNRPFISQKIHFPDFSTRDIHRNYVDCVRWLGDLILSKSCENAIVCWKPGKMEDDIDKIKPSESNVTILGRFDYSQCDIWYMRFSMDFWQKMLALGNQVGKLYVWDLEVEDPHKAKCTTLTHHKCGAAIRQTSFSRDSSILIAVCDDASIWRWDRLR

Structure (SMILES) | IC50 (Polycomb protein EED [1]) [nM] | IC50 (Polycomb protein EED [2]) [nM]
CC(=O)NC1CCN(c2ccc([C@H]3CN(Cc4c(C)cccc4F)C[C@@H]3N(C)C)cc2)CC1 | 40 | 160
Cc1cccc(F)c1CN1C[C@H](c2ccc(N3CCn4ccnc4C3)cc2)[C@@H](N(C)C)C1 | 70 | 100
Cc1cc([C@H]2CN(Cc3c(C)cccc3F)C[C@@H]2N(C)C)ccc1C(=O)Nc1cccnc1 | 80 | 100
Cc1ccc(N2CCN(c3ccc([C@H]4CN(Cc5c(C)cccc5F)C[C@@H]4N(C)C)cc3)CC2)cc1 | 150 | 220
Cc1cccc(F)c1CN1C[C@H](c2ccc(N3CCN(c4ccccc4)CC3)cc2)[C@@H](N(C)C)C1 | 50 | 90
Cc1cccc(F)c1CN1C[C@H](c2ccc(N3CCC(N(C)C)CC3)cc2)[C@@H](N(C)C)C1 | 40 | 100
Cc1cccc(F)c1CN1C[C@H](c2ccc(N3CCN(c4ccccc4S(C)(=O)=O)CC3)cc2)[C@@H](N(C)C)C1 | 70 | 190
Cc1cc([C@H]2CN(Cc3c(C)cccc3F)C[C@@H]2N(C)C)ccc1C(=O)NCc1ccncc1 | 70 | 110
Cc1cccc(F)c1CN1C[C@H](c2ccc(N3CCN(c4ccncc4)CC3)cc2)[C@@H](N(C)C)C1 | 10 | 10
Cc1cc([C@H]2CN(Cc3c(C)cccc3F)C[C@@H]2N(C)C)ccc1C(=O)NCc1ccccn1 | 70 | 80
Cc1cc([C@H]2CN(Cc3c(C)cccc3F)C[C@@H]2N(C)C)ccc1C(=O)N(C)C | 110 | 180
Cc1cc([C@H]2CN(Cc3c(C)cccc3F)C[C@@H]2N(C)C)ccc1C(=O)N1CCN(CCO)CC1 | 270 | 380
Cc1ccc(S(=O)(=O)N2CCN(c3ccc([C@H]4CN(Cc5c(C)cccc5F)C[C@@H]4N(C)C)cc3)CC2)cc1 | 50 | 80
Cc1cccc(F)c1CN1C[C@H](c2ccc(N3CCN(S(=O)(=O)c4cccc(F)c4)CC3)cc2)[C@@H](N(C)C)C1 | 40 | 50
CC(=O)N[C@H]1CCN(c2ccc([C@H]3CN(Cc4c(C)cccc4F)C[C@@H]3N(C)C)cc2)C1 | 90 | 240
CC(=O)N[C@@H]1CCN(c2ccc([C@H]3CN(Cc4c(C)cccc4F)C[C@@H]3N(C)C)cc2)C1 | 160 | –
CCN(CC)C(=O)c1ccc([C@H]2CN(Cc3c(C)cccc3F)C[C@@H]2N(C)C)cc1C | 100 | 250
Cc1cccc(F)c1CN1C[C@H](c2ccc(N3CCC(N4CCOCC4)CC3)cc2)[C@@H](N(C)C)C1 | 40 | 60
Cc1cccc(F)c1CN1C[C@H](c2ccc(N3CCC(C#N)CC3)cc2)[C@@H](N(C)C)C1 | 70 | 140
Cc1cccc(F)c1CN1C[C@H](c2ccc(N3CCC(C)CC3)cc2)[C@@H](N(C)C)C1 | 40 | 140
Cc1cccc(F)c1CN1C[C@H](c2ccc(N(C)C3CCN(C)CC3)cc2)[C@@H](N(C)C)C1 | 90 | 350
Cc1cc([C@H]2CN(Cc3c(C)cccc3F)C[C@@H]2N(C)C)ccc1C(=O)NCCN(C)C | 80 | 150
Cc1cccc(F)c1CN1C[C@H](c2ccc(N3CCN(c4nccs4)CC3)cc2)[C@@H](N(C)C)C1 | 30 | 40
Cc1cc([C@H]2CN(Cc3c(C)cccc3F)C[C@@H]2N(C)C)ccc1C(=O)N1CCN(C)CC1 | 260 | 480
